{"source": "ChEMBL document CHEMBL1122226", "about": "“6-Aryl-4,5-dihydro-3(2H)-pyridazinones. A new class of compounds with platelet aggregation inhibiting and hypotensive activities” (J Med Chem, 1983)"}
{"species": "Homo sapiens", "experiment": "(§1) In vitro inhibition of ADP-induced human platelet aggregation", "assay_type": "functional", "conditions": "not given", "how_it_was_run": "(§2)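 Human venous blood citrated with 10% v/v sodium citrate (3.8%); platelet-rich plasma spun at 300g, 10 min, 4 °C, used within 2 h. Compound in Me2SO (1% final) preincubated 10 min at room temperature; aggregation triggered by collagen 0.02 mg/mL final or ADP 0.85 μg/mL final; maximum rate read in Born aggregometer. EC50 from log dose–effect regression with 95% confidence limits.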", "units": {"EC50": "µg/mL"}}
{"smiles": "N/N=c1\\[nH][nH]/c(=N\\N)c2ccccc12", "note": "[DIHYDRALAZINE]", "EC50": 310}
{"species": "Homo sapiens", "experiment": "as §1", "assay_type": "functional", "conditions": "Homo sapiens; read-out: EC50", "how_it_was_run": "as §2", "units": {"EC50": "µg/mL"}}
{"smiles": "CC(C)NCC(=O)Nc1ccc(C2=NNC(=O)CC2)cc1.Cl", "EC50": "~46.4"}
{"smiles": "O=C1CCC(c2ccc(NC(=O)CCCCl)cc2)=NN1", "EC50": "> 46.4"}
{"smiles": "CCC(Cl)C(=O)Nc1ccc(C2=NNC(=O)CC2C)cc1", "note": "(stereo not drawn)", "EC50": 0.035}
{"smiles": "CCC(C)NCC(=O)Nc1ccc(C2=NNC(=O)CC2)cc1.Cl", "note": "(stereo not drawn)", "EC50": "~21.5"}
{"smiles": "CCCC(=O)Nc1ccc(C2=NNC(=O)CC2)cc1", "EC50": 1.44}
{"smiles": "Nc1ccc(C2=NNC(=O)CC2)cc1", "EC50": 46.4}
{"smiles": "CC(=O)Nc1ccc(C2=NN(C)C(=O)CC2)cc1", "EC50": "> 46.4"}
{"smiles": "CC(Cl)CC(=O)Nc1ccc(C2=NNC(=O)CC2C)cc1", "note": "(stereo not drawn)", "EC50": 4.78}
{"smiles": "CC(=O)Nc1ccc(C2=NNC(=O)C(C)C2)cc1", "note": "(stereo not drawn)", "EC50": 46.4}
{"species": "Homo sapiens", "experiment": "(§3) In vitro inhibition of collagen-induced human platelet aggregation.", "assay_type": "functional, organism-based", "conditions": "not given", "how_it_was_run": "as §2", "units": {"EC50": "µg/mL"}}
{"smiles": "N/N=c1\\[nH][nH]/c(=N\\N)c2ccccc12", "note": "[DIHYDRALAZINE]", "EC50": 149}
{"species": "Homo sapiens", "experiment": "as §3", "assay_type": "functional, organism-based", "conditions": "Homo sapiens; read-out: EC50", "how_it_was_run": "as §2", "units": {"EC50": "µg/mL"}}
{"smiles": "CC(C)NCC(=O)Nc1ccc(C2=NNC(=O)CC2)cc1.Cl", "EC50": "~21.5"}
{"smiles": "O=C1CCC(c2ccc(NC(=O)CCCCl)cc2)=NN1", "EC50": "> 46.4"}
{"smiles": "CCC(Cl)C(=O)Nc1ccc(C2=NNC(=O)CC2C)cc1", "note": "(stereo not drawn)", "EC50": 0.069}
{"smiles": "CCC(C)NCC(=O)Nc1ccc(C2=NNC(=O)CC2)cc1.Cl", "note": "(stereo not drawn)", "EC50": "~21.5"}
{"smiles": "CCCC(=O)Nc1ccc(C2=NNC(=O)CC2)cc1", "EC50": 1.45}
{"smiles": "Nc1ccc(C2=NNC(=O)CC2)cc1", "EC50": 14.8}
{"smiles": "CC(=O)Nc1ccc(C2=NN(C)C(=O)CC2)cc1", "EC50": "> 46.4"}
{"smiles": "CC(Cl)CC(=O)Nc1ccc(C2=NNC(=O)CC2C)cc1", "note": "(stereo not drawn)", "EC50": 3.29}
{"smiles": "CC(=O)Nc1ccc(C2=NNC(=O)C(C)C2)cc1", "note": "(stereo not drawn)", "EC50": 46.4}
{"species": "Homo sapiens", "experiment": "Relative activity (compared to acetylsalicylic acid) for in vitro inhibition of collagen-induced human platelet aggregation", "assay_type": "functional", "conditions": "not given"}
{"smiles": "CC(C)NCC(=O)Nc1ccc(C2=NNC(=O)CC2)cc1.Cl", "Relative activity": "~23"}
{"smiles": "O=C1CCC(c2ccc(NC(=O)CCCCl)cc2)=NN1", "Relative activity": "<11"}
{"smiles": "CCC(Cl)C(=O)Nc1ccc(C2=NNC(=O)CC2C)cc1", "note": "(stereo not drawn)", "Relative activity": 7159}
{"smiles": "CCC(C)NCC(=O)Nc1ccc(C2=NNC(=O)CC2)cc1.Cl", "note": "(stereo not drawn)", "Relative activity": "~23"}
{"smiles": "CCCC(=O)Nc1ccc(C2=NNC(=O)CC2)cc1", "Relative activity": 341}
{"smiles": "Nc1ccc(C2=NNC(=O)CC2)cc1", "Relative activity": 33}
{"smiles": "CC(=O)Nc1ccc(C2=NN(C)C(=O)CC2)cc1", "Relative activity": "<11"}
{"smiles": "N/N=c1\\[nH][nH]/c(=N\\N)c2ccccc12", "note": "[DIHYDRALAZINE]", "Relative activity": 3}
{"smiles": "CC(Cl)CC(=O)Nc1ccc(C2=NNC(=O)CC2C)cc1", "note": "(stereo not drawn)", "Relative activity": 150}
{"smiles": "CC(=O)Nc1ccc(C2=NNC(=O)C(C)C2)cc1", "note": "(stereo not drawn)", "Relative activity": 11}
{"system": "Rattus norvegicus", "experiment": "In vitro hypotensive activity in anesthetized rats after intraperitoneal administration.", "assay_type": "functional", "conditions": "ip, in the assay text read “In vivo” for “In vitro”", "how_it_was_run": "(§4)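 Male Sprague-Dawley rats, 230-280 g, urethane-anesthetized (ip); carotid arterial pressure recorded continuously by pressure transducer. Compounds given ip at 2 mL/kg. ED20, dose lowering mean carotid pressure by 20%, from log dose–effect regression; dihydralazine as reference.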", "units": {"ED20": "mg/kg"}}
{"smiles": "CC(C)NCC(=O)Nc1ccc(C2=NNC(=O)CC2)cc1.Cl", "ED20": "> 1"}
{"smiles": "O=C1CCC(c2ccc(NC(=O)CCCCl)cc2)=NN1", "ED20": "> 1"}
{"smiles": "CCC(Cl)C(=O)Nc1ccc(C2=NNC(=O)CC2C)cc1", "note": "(stereo not drawn)", "ED20": 0.65}
{"smiles": "CCC(C)NCC(=O)Nc1ccc(C2=NNC(=O)CC2)cc1.Cl", "note": "(stereo not drawn)", "ED20": "> 1"}
{"smiles": "CCCC(=O)Nc1ccc(C2=NNC(=O)CC2)cc1", "ED20": 0.46}
{"smiles": "Nc1ccc(C2=NNC(=O)CC2)cc1", "ED20": 0.18}
{"smiles": "CC(=O)Nc1ccc(C2=NN(C)C(=O)CC2)cc1", "ED20": 1}
{"smiles": "N/N=c1\\[nH][nH]/c(=N\\N)c2ccccc12", "note": "[DIHYDRALAZINE]", "ED20": 0.34}
{"smiles": "CC(Cl)CC(=O)Nc1ccc(C2=NNC(=O)CC2C)cc1", "note": "(stereo not drawn)", "ED20": 0.187}
{"smiles": "CC(=O)Nc1ccc(C2=NNC(=O)C(C)C2)cc1", "note": "(stereo not drawn)", "ED20": "> 1"}
{"system": "Rattus norvegicus", "experiment": "Ex vivo inhibition of collagen-induced rat platelet aggregation after peroral administration", "assay_type": "functional", "conditions": "po", "how_it_was_run": "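Male Sprague-Dawley rats, 200-250 g, dosed orally, three rats per dose. Blood drawn by heart puncture under ether 1 h post-dose; platelet-rich plasma prepared by centrifugation; aggregation induced with collagen 0.02 mg/mL final, maximum rate read in Born aggregometer.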", "units": {"ED33": "mg/kg"}}
{"smiles": "CCC(Cl)C(=O)Nc1ccc(C2=NNC(=O)CC2C)cc1", "note": "(stereo not drawn)", "ED33": 0.66}
{"system": "not listed separately", "experiment": "In vitro inhibition of collagen induced aggregation of human plateles and the ratio of ED33 to EC50 was reported", "assay_type": "functional", "conditions": "not given", "how_it_was_run": "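Ratio of oral ED33 (male Sprague-Dawley rats, 3 per dose, blood taken 1 h post-dose, collagen-triggered aggregation) to in vitro EC50 (human citrated platelet-rich plasma, 10 min room-temperature preincubation in 1% Me2SO, collagen 0.02 mg/mL final, regression-derived).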"}
{"smiles": "CCC(Cl)C(=O)Nc1ccc(C2=NNC(=O)CC2C)cc1", "note": "(stereo not drawn)", "Ratio": 9.6}
{"system": "Rattus norvegicus", "experiment": "Activity relative to dihydralazine for in vitro hypotensive activity in anesthetized rats", "assay_type": "functional", "conditions": "in the assay text read “in vivo” for “in vitro”", "how_it_was_run": "as §4"}
{"smiles": "CC(C)NCC(=O)Nc1ccc(C2=NNC(=O)CC2)cc1.Cl", "Relative activity": "<0.34"}
{"smiles": "O=C1CCC(c2ccc(NC(=O)CCCCl)cc2)=NN1", "Relative activity": "<0.34"}
{"smiles": "CCC(Cl)C(=O)Nc1ccc(C2=NNC(=O)CC2C)cc1", "note": "(stereo not drawn)", "Relative activity": 0.52}
{"smiles": "CCC(C)NCC(=O)Nc1ccc(C2=NNC(=O)CC2)cc1.Cl", "note": "(stereo not drawn)", "Relative activity": "<0.34"}
{"smiles": "CCCC(=O)Nc1ccc(C2=NNC(=O)CC2)cc1", "Relative activity": 0.74}
{"smiles": "Nc1ccc(C2=NNC(=O)CC2)cc1", "Relative activity": 1.88}
{"smiles": "CC(=O)Nc1ccc(C2=NN(C)C(=O)CC2)cc1", "Relative activity": 0.34}
{"smiles": "N/N=c1\\[nH][nH]/c(=N\\N)c2ccccc12", "note": "[DIHYDRALAZINE]", "Relative activity": 1}
{"smiles": "CC(Cl)CC(=O)Nc1ccc(C2=NNC(=O)CC2C)cc1", "note": "(stereo not drawn)", "Relative activity": 1.81}
{"smiles": "CC(=O)Nc1ccc(C2=NNC(=O)C(C)C2)cc1", "note": "(stereo not drawn)", "Relative activity": "<0.34"}
{"species": "Rattus norvegicus", "experiment": "Relative activity in rats based on acetylsalicylic acid", "assay_type": "functional", "conditions": "not given"}
{"smiles": "CCC(Cl)C(=O)Nc1ccc(C2=NNC(=O)CC2C)cc1", "note": "(stereo not drawn)", "Relative activity": 353}
